The source made the active and inactive calls. The calls are words filed in the database; no cut-off is given here.
Tests used:
[1] = target: T1, Cannabinoid receptor 2 (Homo sapiens, UniProt P34972); experiment: Displacement of [3H]-CP55,940 from human CB2 receptor expressed in CHO membranes after 1 hr by liquid scintillation counting; assay type: cell membranes
Procedure, shortened: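 0.5 nM [3H]-CP-55,940 on 6 µg hCB2-CHO membranes in 20 mM Hepes, 5 mM MgCl2, 1 mM EDTA, 0.3% BSA, pH 7.4, 1 h at 30 °C. Filtered over GF/C and counted by scintillation. Nonspecific binding with 5 µM (R)-(+)-WIN 55,212-2; DMSO <0.1%. Screened first at 10 µM; Ki by nonlinear regression of competition curves where displacement >60%; ≥4 experiments in duplicate.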

[2] = target: Cannabinoid receptor 1 (Homo sapiens, UniProt P21554); experiment: Displacement of [3H]-SR141716A from human CB1 receptor expressed in CHO membranes after 1 hr by liquid scintillation counting; assay type: cell membranes
[3] = system: HT-29; experiment: Antiproliferative activity against human HT-29 cells at 10 uM after 72 hrs by MTS assay; assay type: cell-based; settings: ht-29, 72 h
Procedure, shortened: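 HT29 cells grown in DMEM-Glutamax with 10% FBS and penicillin/streptomycin, 37 °C, 5% CO2. Plated at 3000 cells/well in triplicate, left 24 h, then exposed to 10 µM compound (<0.1% DMSO) for 72 h. Growth read by colorimetric MTS reduction to formazan, given as % proliferation inhibition; ≥4 experiments in duplicate.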

[4] = species on record: Homo sapiens; experiment: Selectivity ratio of Ki for human CB1 receptor expressed in CHO membranes to Ki for human CB2 receptor expressed in CHO membranes; assay type: cell membranes
[5] = target: T1, Cannabinoid receptor 2; experiment: Agonist activity at human CB2 receptor expressed in CHO membranes assessed as [35S]-GTPgammaS binding after 1 hr; assay type: functional, cell membranes
Procedure, shortened: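 hCB2-CHO membranes (10 µg protein) in 20 mM Hepes, 10 mM MgCl2, 100 mM NaCl, 0.1% BSA, pH 7.4, with 30 µM GDP. Started with 0.1 nM [35S]-GTPγS (final) and run 1 h at 30 °C, then filtered and counted. Nonspecific binding taken with 100 µM Gpp(NH)p; basal activity set at 100%. EC50 and Emax by nonlinear regression, ≥4 experiments in duplicate.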

[6] = system: Mus musculus; experiment: Anticolitis activity in DSS-induced acute colitis C57/Bl6 mouse model assessed as effect on TNF-alpha levels at 10 mg/kg, ip qd for 7 days measured after 7 days by RT-PCR analysis relative to vehicle-treated control; assay type: functional, organism-based; set-up: dose 10 mg/kg
[7] = system: Mus musculus; experiment: Anticolitis activity in DSS-induced acute colitis C57/Bl6 mouse model assessed as reduction in ratio of Kc mRNA to POLR2A mRNA level at 10 mg/kg, ip qd for 7 days measured after 7 days by RT-PCR analysis (reference value: 68.9 +/-9.8 no unit ); assay type: functional; settings: route intraperitoneal
[8] = system: Mus musculus; experiment: Anticolitis activity in DSS-induced acute colitis C57/Bl6 mouse model assessed as reduction in disease activity index at 10 mg/kg, ip qd for 7 days measured after 7 days relative to vehicle-treated control; assay type: functional, organism-based; set-up: dose 10 mg/kg
[9] = system: Mus musculus; experiment: Anticolitis activity in DSS-induced acute colitis C57/Bl6 mouse model assessed as increase in colon length at 10 mg/kg, ip qd for 7 days measured after 7 days (reference value: 4.6 +/- 0.2 cm); assay type: functional; settings: route intraperitoneal
[10] = system: Mus musculus; experiment: Anticolitis activity in DSS-induced acute colitis C57/Bl6 mouse model assessed as reduction in colon inflammation at 10 mg/kg, ip qd for 7 days measured after 7 days by histological analysis relative to vehicle-treated control; assay type: functional, organism-based; set-up: dose 10 mg/kg
Procedure, shortened: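 In DSS-colitic male C57BL6 mice given 10 mg/kg ip daily for 7 days in cyclodextrin vehicle, May-Grünwald-Giemsa-stained distal colon sections were scored for inflammatory infiltrate (0–3) and tissue damage (0–3), n = 10.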

[11] = system: Mus musculus; experiment: Anticolitis activity in DSS-induced acute colitis C57/Bl6 mouse model assessed as reduction in ratio of IL-1beta mRNA to POLR2A mRNA level at 10 mg/kg, ip qd for 7 days measured after 7 days by RT-PCR analysis (reference value: 105.1 +/-17.0 no unit ); assay type: functional; settings: route intraperitoneal
[12] = system: Mus musculus; experiment: Anticolitis activity in DSS-induced acute colitis C57/Bl6 mouse model assessed as change in body weight at 10 mg/kg, ip qd for 7 days measured after 7 days (reference value: 83.1 +/- 2.2 %); assay type: functional; settings: route intraperitoneal
[13] = system: Mus musculus; experiment: Toxicity in DSS-induced acute colitis C57/Bl6 mouse model assessed as rovert reactions at 10 mg/kg, ip qd for 7 days measured after 7 days; assay type: organism-based; set-up: dose 10 mg/kg, route intraperitoneal; settings: in vivo, 168 h

T1 sequence (P34972 whole entry): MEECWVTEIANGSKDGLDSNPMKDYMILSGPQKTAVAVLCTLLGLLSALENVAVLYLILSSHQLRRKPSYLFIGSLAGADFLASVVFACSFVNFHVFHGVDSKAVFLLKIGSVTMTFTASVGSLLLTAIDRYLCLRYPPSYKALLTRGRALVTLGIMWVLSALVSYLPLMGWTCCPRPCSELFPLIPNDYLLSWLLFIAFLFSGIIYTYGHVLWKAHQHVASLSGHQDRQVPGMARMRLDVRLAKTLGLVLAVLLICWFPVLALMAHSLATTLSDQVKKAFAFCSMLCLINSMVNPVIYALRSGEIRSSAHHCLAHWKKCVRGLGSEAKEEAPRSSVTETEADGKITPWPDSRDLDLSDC
Sequence of Cannabinoid receptor 1 (P21554 whole entry, looked up): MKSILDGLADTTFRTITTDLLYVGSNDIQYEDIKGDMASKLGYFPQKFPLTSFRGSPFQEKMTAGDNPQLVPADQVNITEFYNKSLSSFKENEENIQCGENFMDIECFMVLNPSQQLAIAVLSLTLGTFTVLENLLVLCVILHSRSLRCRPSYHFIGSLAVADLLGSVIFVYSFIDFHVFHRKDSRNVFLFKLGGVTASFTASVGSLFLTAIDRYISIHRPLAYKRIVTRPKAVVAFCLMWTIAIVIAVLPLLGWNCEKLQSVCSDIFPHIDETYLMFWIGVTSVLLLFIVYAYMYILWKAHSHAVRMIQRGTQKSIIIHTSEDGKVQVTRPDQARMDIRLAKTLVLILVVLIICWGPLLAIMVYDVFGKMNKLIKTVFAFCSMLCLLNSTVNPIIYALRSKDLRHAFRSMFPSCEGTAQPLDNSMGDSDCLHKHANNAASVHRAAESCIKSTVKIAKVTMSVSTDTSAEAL

| Compound | Ki [1] | Ki [2] | Activity [3] | Ratio Ki [4] | EC50 [5] | other results |
| --- | --- | --- | --- | --- | --- | --- |
| CCCCCOc1cccc(-c2cc(C(=O)NC34CC5CC(CC(C5)C3)C4)no2)c1 | > 1000 nM | – | – | – | – | – |
| CCCCCOc1ccccc1-c1cc(C(=O)Nc2ccccc2)no1 | > 1000 nM | – | – | – | – | – |
| O=C(NC12CC3CC(CC(C3)C1)C2)c1cc(-c2ccccc2)on1 | > 1000 nM | – | – | – | – | – |
| CCCCCOc1ccccc1-c1cc(C(=O)NC2CCCC2)no1 | 60.9 nM | > 1 µM | 13% | > 16 | 2.1 nM | – |
| CCCCCCCCOc1ccccc1-c1cc(C(=O)NC23CC4CC(CC(C4)C2)C3)no1 | > 1000 nM | – | – | – | – | – |
| CCCCCCOc1ccccc1-c1cc(C(=O)NC23CC4CC(CC(C4)C2)C3)no1 | 30.5 nM | > 3 µM | 17% | > 98 | 3.4 nM | – |
| CCCCCOc1ccccc1-c1cc(C(=O)NN2CCCCC2)no1 | 600 nM | – | – | – | – | – |
| CCCCCOc1ccccc1-c1cc(C(=O)NC2CCCCC2)no1 | 22.8 nM | > 3 µM | 37% | > 131 | 1.9 nM | – |
| CCCCOc1ccccc1-c1cc(C(=O)NC23CC4CC(CC(C4)C2)C3)no1 | 369 nM | > 3 µM | 2% | > 8 | 2.88 nM | – |
| CCCCCCCOc1ccccc1-c1cc(C(=O)NC23CC4CC(CC(C4)C2)C3)no1 | > 1000 nM | – | – | – | – | – |
| CCCCCOc1ccccc1-c1cc(C(=O)NC2CCC2)no1 | 412 nM | > 1 µM | 46% | > 2 | 4.4 nM | – |
| CCCCCOc1ccccc1-c1cc(C(=O)NCc2ccccc2)no1 | > 3000 nM | – | – | – | – | – |
| CCCCCOc1ccccc1-c1cc(C(=O)N(CC(C)C)CC(C)C)no1 | 22.1 nM | 0.033 µM | – | – | – | – |
| CCCCCOc1ccc(-c2cc(C(=O)NC34CC5CC(CC(C5)C3)C4)no2)cc1 | > 1000 nM | – | – | – | – | – |
| O=C(NCC12CC3CC(CC(C3)C1)C2)c1cc(-c2ccccc2)on1 | > 1000 nM | – | – | – | – | – |
| CCCCCOc1ccccc1-c1cc(C(=O)Nc2cccc3ccccc23)no1 | > 1000 nM | – | – | – | – | – |
| CCCCCOc1ccccc1-c1cc(C(=O)NC2CCCCCCC2)no1 | 73.5 nM | > 3 µM | 17% | > 40 | 1.8 nM | – |
| CCOc1ccccc1-c1cc(C(=O)NC23CC4CC(CC(C4)C2)C3)no1 | > 1000 nM | – | – | – | – | – |
| COc1ccccc1-c1cc(C(=O)NC23CC4CC(CC(C4)C2)C3)no1 | 70.1 nM | > 3 µM | – | > 42 | 2.56 nM | – |
| CCCCCOc1ccccc1-c1cc(C(=O)NC2CC2)no1 | > 1000 nM | – | – | – | – | – |
| CCCCCOc1ccccc1-c1cc(C(=O)NC23CC4CC(CC2C4)C3)no1 | 9 nM | > 1 µM | 20% | > 111 | 4.8 nM | Activity [6]: inactive; Ratio [7]: 11.5; Activity [8]: Active; Activity [9]: 5.6 cm; Activity [10]: Active; Ratio [11]: 19.9; Activity [12]: 92.8%; Activity [13]: Non-toxic |
| CCCCCOc1ccccc1-c1cc(C(=O)NC23CC4CC(CC(C4)C2)C3)no1 | 36 nM | > 3 µM | 0% | > 83 | 2.9 nM | – |
| O=C(NC1C2CC3CC(C2)CC1C3)c1cc(-c2ccccc2)on1 (stereo unspecified) | > 1000 nM | – | – | – | – | – |
| CCCCCOc1ccccc1-c1cc(C(=O)NC2CCCCCC2)no1 | 60.8 nM | > 3 µM | 34% | > 49 | 11.1 nM | Activity [6]: inactive; Ratio [7]: 12.3; Activity [8]: Active; Activity [9]: 5.4 cm; Activity [10]: Active; Ratio [11]: 13.2; Activity [12]: 91.8%; Activity [13]: Non-toxic |
| CCCCCOc1ccccc1-c1cc(C(=O)NC2C3CC4CC(C3)CC2C4)no1 (stereo unspecified) | 60.1 nM | > 3 µM | 0% | > 49 | 14.8 nM | – |
| CCCOc1ccccc1-c1cc(C(=O)NC23CC4CC(CC(C4)C2)C3)no1 | 79.6 nM | > 1 µM | 8% | > 12 | 2.21 nM | – |
| CCCCCOc1ccccc1-c1cc(C(=O)Nc2nnc(C)s2)no1 | > 3000 nM | – | – | – | – | – |

Source: ChEMBL document CHEMBL2413003, “3-Carboxamido-5-aryl-isoxazoles as new CB2 agonists for the treatment of colitis” (Bioorg Med Chem, 2013)
